Laboratory results from ChEMBL document CHEMBL5058577, “EUbOPEN Chemogenomics Library 2 (Multiplex)” (2022).

System: Fibroblast
Test: Multiplex assay against human fibroblast
Assay type: toxicity, cell-based
Procedure, shortened: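 Tubulin, mitochondrial-mass and membrane-permeability phenotypes are per cents of healthy-nucleus cells. Cells were gated by CellPathfinder machine learning into Hoechst high-intensity objects or normal cells, normal cells into healthy, pyknosed or fragmented nuclei, and pyknosed cells into mitotic or apoptotic. Before that, live cells stained at seeding with Hoechst33342, BioTracker Green Microtubule Cytoskeleton Dye, MitoTracker Red and Annexin V Alexa Fluor 680 were imaged on a CQ1 microscope at 37°C and 5% CO2 after compound addition.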

[1] = 12 h, 1 µM, compound concentration 1 uM, replicate 1
[2] = 12 h, 1 µM, compound concentration 1 uM, replicate 2
[3] = 12 h, 10 µM, compound concentration 10 uM, replicate 1
[4] = 12 h, 10 µM, compound concentration 10 uM, replicate 2
[5] = 24 h, 1 µM, compound concentration 1 uM, replicate 1
[6] = 24 h, 1 µM, compound concentration 1 uM, replicate 2
[7] = 24 h, 10 µM, compound concentration 10 uM, replicate 1
[8] = 24 h, 10 µM, compound concentration 10 uM, replicate 2
[9] = 48 h, 1 µM, compound concentration 1 uM, replicate 1
[10] = 48 h, 1 µM, compound concentration 1 uM, replicate 2
[11] = 48 h, 10 µM, compound concentration 10 uM, replicate 1
[12] = 48 h, 10 µM, compound concentration 10 uM, replicate 2

Structure (SMILES): CN1CCN2c3ncccc3Cc3ccccc3C2C1 (stereo not given) [MIRTAZAPINE]
- Population Apoptotic (%) [1]: 44%
- Population Fragmented Nuclei (%) [1]: 10%
- Population Healthy Nuclei (%) [1]: 77%
- Population Hoechst High Intensity Objects (%) [1]: 3%
- Population Membrane Permeable-Phenotype (%) [1]: 0%
- Population Mitochondria Different-Phenotype (%) [1]: 6%
- Population Mitotic Cells (%) [1]: 56%
- Population Normal (%) [1]: 96%
- Population Pyknosed Nuclei (%) [1]: 12%
- Population Tubulin-Different-Phenotype (%) [1]: 24%
- Total Cell Count [1]: 213
- Population Apoptotic (%) [2]: 33%
- Population Fragmented Nuclei (%) [2]: 24%
- Population Healthy Nuclei (%) [2]: 47%
- Population Membrane Permeable-Phenotype (%) [2]: 4%
- Population Mitochondria Different-Phenotype (%) [2]: 5%
- Population Mitotic Cells (%) [2]: 66%
- Population Pyknosed Nuclei (%) [2]: 27%
- Population Tubulin-Different-Phenotype (%) [2]: 45%
- Total Cell Count [2]: 156
- Population Apoptotic (%) [3]: 44%
- Population Fragmented Nuclei (%) [3]: 19%
- Population Healthy Nuclei (%) [3]: 69%
- Population Hoechst High Intensity Objects (%) [3]: 1%
- Population Membrane Permeable-Phenotype (%) [3]: 0%
- Population Mitochondria Different-Phenotype (%) [3]: 8%
- Population Mitotic Cells (%) [3]: 55%
- Population Normal (%) [3]: 98%
- Population Pyknosed Nuclei (%) [3]: 10%
- Population Tubulin-Different-Phenotype (%) [3]: 30%
- Total Cell Count [3]: 168
- Population Apoptotic (%) [4]: 28%
- Population Fragmented Nuclei (%) [4]: 27%
- Population Healthy Nuclei (%) [4]: 40%
- Population Hoechst High Intensity Objects (%) [4]: 6%
- Population Membrane Permeable-Phenotype (%) [4]: 16%
- Population Mitochondria Different-Phenotype (%) [4]: 7%
- Population Mitotic Cells (%) [4]: 71%
- Population Normal (%) [4]: 93%
- Population Pyknosed Nuclei (%) [4]: 32%
- Population Tubulin-Different-Phenotype (%) [4]: 60%
- Total Cell Count [4]: 140
- Population Apoptotic (%) [5]: 47%
- Population Fragmented Nuclei (%) [5]: 7%
- Population Healthy Nuclei (%) [5]: 82%
- Population Hoechst High Intensity Objects (%) [5]: 5%
- Population Membrane Permeable-Phenotype (%) [5]: 0%
- Population Mitochondria Different-Phenotype (%) [5]: 5%
- Population Mitotic Cells (%) [5]: 52%
- Population Normal (%) [5]: 94%
- Population Pyknosed Nuclei (%) [5]: 10%
- Population Tubulin-Different-Phenotype (%) [5]: 31%
- Total Cell Count [5]: 201
- Population Apoptotic (%) [6]: 48%
- Population Fragmented Nuclei (%) [6]: 26%
- Population Healthy Nuclei (%) [6]: 50%
- Population Hoechst High Intensity Objects (%) [6]: 0%
- Population Membrane Permeable-Phenotype (%) [6]: 10%
- Population Mitochondria Different-Phenotype (%) [6]: 10%
- Population Mitotic Cells (%) [6]: 51%
- Population Normal (%) [6]: 99%
- Population Pyknosed Nuclei (%) [6]: 23%
- Population Tubulin-Different-Phenotype (%) [6]: 36%
- Total Cell Count [6]: 153
- Population Apoptotic (%) [7]: 50%
- Population Fragmented Nuclei (%) [7]: 19%
- Population Healthy Nuclei (%) [7]: 72%
- Population Hoechst High Intensity Objects (%) [7]: 4%
- Population Membrane Permeable-Phenotype (%) [7]: 0%
- Population Mitochondria Different-Phenotype (%) [7]: 9%
- Population Mitotic Cells (%) [7]: 50%
- Population Normal (%) [7]: 95%
- Population Pyknosed Nuclei (%) [7]: 7%
- Population Tubulin-Different-Phenotype (%) [7]: 30%
- Total Cell Count [7]: 186
- Population Apoptotic (%) [8]: 46%
- Population Fragmented Nuclei (%) [8]: 29%
- Population Healthy Nuclei (%) [8]: 46%
- Population Hoechst High Intensity Objects (%) [8]: 5%
- Population Membrane Permeable-Phenotype (%) [8]: 15%
- Population Mitochondria Different-Phenotype (%) [8]: 1%
- Population Mitotic Cells (%) [8]: 53%
- Population Normal (%) [8]: 94%
- Population Pyknosed Nuclei (%) [8]: 23%
- Population Tubulin-Different-Phenotype (%) [8]: 68%
- Total Cell Count [8]: 136
- Population Apoptotic (%) [9]: 60%
- Population Fragmented Nuclei (%) [9]: 15%
- Population Healthy Nuclei (%) [9]: 73%
- Population Hoechst High Intensity Objects (%) [9]: 7%
- Population Membrane Permeable-Phenotype (%) [9]: 0%
- Population Mitochondria Different-Phenotype (%) [9]: 4%
- Population Mitotic Cells (%) [9]: 39%
- Population Normal (%) [9]: 92%
- Population Pyknosed Nuclei (%) [9]: 11%
- Population Tubulin-Different-Phenotype (%) [9]: 31%
- Total Cell Count [9]: 213
- Population Apoptotic (%) [10]: 50%
- Population Fragmented Nuclei (%) [10]: 36%
- Population Healthy Nuclei (%) [10]: 45%
- Population Hoechst High Intensity Objects (%) [10]: 2%
- Population Membrane Permeable-Phenotype (%) [10]: 11%
- Population Mitochondria Different-Phenotype (%) [10]: 12%
- Population Mitotic Cells (%) [10]: 50%
- Population Normal (%) [10]: 97%
- Population Pyknosed Nuclei (%) [10]: 17%
- Population Tubulin-Different-Phenotype (%) [10]: 56%
- Total Cell Count [10]: 161
- Population Apoptotic (%) [11]: 66%
- Population Fragmented Nuclei (%) [11]: 17%
- Population Healthy Nuclei (%) [11]: 73%
- Population Hoechst High Intensity Objects (%) [11]: 5%
- Population Membrane Permeable-Phenotype (%) [11]: 0%
- Population Mitochondria Different-Phenotype (%) [11]: 9%
- Population Mitotic Cells (%) [11]: 33%
- Population Normal (%) [11]: 94%
- Population Pyknosed Nuclei (%) [11]: 9%
- Population Tubulin-Different-Phenotype (%) [11]: 36%
- Total Cell Count [11]: 176
- Population Apoptotic (%) [12]: 33%
- Population Fragmented Nuclei (%) [12]: 46%
- Population Healthy Nuclei (%) [12]: 41%
- Population Hoechst High Intensity Objects (%) [12]: 2%
- Population Membrane Permeable-Phenotype (%) [12]: 8%
- Population Mitochondria Different-Phenotype (%) [12]: 2%
- Population Mitotic Cells (%) [12]: 66%
- Population Normal (%) [12]: 97%
- Population Pyknosed Nuclei (%) [12]: 12%
- Population Tubulin-Different-Phenotype (%) [12]: 60%
- Total Cell Count [12]: 120
